Laboratory results: ChEMBL document CHEMBL4130442, “Design, synthesis and structure-activity relationship studies of a focused library of pyrimidine moiety with anti-proliferative and anti-metastasis activities in triple negative breast cancer” (Eur J Med Chem, 2017)
Activity calls are given as the source filed them. The calls are words filed in the database; no cut-off is given here.

Key:
MDA-MB-231 [1] = assay: Effect on total c-Raf protein level in human MDA-MB-231 cells at 2.5 uM incubated for 24 hrs in presence of PDGFRbeta siRNA by Western blot relative to untreated control; type: cell-based; conditions: mda-mb-231, 24 h
[2] = biological target: T1, Platelet-derived growth factor receptor beta (Homo sapiens, UniProt P09619); assay: Inhibition of PDGFRbeta in human MDA-MB-231 cells assessed as Akt Thr305 phosphorylation level at 2.5 uM incubated for 24 hrs by Western blot relative to untreated control; type: cell-based
T1 sequence (P09619 whole entry): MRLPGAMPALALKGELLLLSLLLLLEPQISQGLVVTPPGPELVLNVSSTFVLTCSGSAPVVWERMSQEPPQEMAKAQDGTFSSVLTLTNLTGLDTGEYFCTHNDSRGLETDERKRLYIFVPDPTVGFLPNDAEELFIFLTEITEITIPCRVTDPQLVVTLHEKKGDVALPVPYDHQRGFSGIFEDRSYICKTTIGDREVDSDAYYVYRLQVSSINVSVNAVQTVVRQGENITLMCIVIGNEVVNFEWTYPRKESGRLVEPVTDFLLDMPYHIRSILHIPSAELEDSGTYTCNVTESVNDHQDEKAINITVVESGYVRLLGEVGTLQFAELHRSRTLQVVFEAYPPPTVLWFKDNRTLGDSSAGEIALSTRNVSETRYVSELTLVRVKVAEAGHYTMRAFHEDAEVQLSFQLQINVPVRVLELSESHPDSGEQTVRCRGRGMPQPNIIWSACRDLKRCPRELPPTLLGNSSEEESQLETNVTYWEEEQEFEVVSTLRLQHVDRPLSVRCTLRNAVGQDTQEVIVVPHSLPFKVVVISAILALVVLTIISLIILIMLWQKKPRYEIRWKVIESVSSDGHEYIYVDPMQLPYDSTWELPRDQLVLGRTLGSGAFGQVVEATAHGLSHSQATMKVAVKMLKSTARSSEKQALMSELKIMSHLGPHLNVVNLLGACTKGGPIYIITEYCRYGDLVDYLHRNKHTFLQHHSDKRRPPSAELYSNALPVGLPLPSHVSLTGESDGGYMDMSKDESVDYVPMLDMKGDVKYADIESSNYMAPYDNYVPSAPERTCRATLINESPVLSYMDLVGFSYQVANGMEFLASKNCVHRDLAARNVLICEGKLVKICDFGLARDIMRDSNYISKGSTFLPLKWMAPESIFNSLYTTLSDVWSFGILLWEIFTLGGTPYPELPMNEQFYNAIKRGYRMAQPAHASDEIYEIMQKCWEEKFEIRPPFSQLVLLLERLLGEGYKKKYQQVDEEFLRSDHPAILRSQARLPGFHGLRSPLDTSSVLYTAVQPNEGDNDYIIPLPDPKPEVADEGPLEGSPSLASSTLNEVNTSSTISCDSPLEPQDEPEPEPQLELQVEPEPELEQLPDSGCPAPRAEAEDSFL
Procedure, shortened: (§1)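 Cells were treated 24 h at several concentrations. Pooled adherent and floating cells were lysed in Hepes 50 mM pH 7.4 / 1% Triton X-100 buffer with vanadate, NaF, EDTA, PMSF, aprotinin and leupeptin. Equal protein was run on 10-15% SDS-PAGE and blotted to PVDF. PDGFR-β-AKT-ULK1 pathway phospho-proteins were probed and detected by ECL, with β-actin as loading control.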

MDA-MB-231 [3] = assay: Activation of ERK in human MDA-MB-231 cells assessed as ERK phosphorylation level at 2.5 to 10 uM incubated for 24 hrs by immunofluorescence assay; type: cell-based
Procedure, shortened: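 MDA-MB-231 cells (ATCC; DMEM, 10% FBS, 5% CO2) were treated, blocked in PBS with 1.5% goat serum, then given p-ERK antibody (1:200 in PBS with 1% BSA) overnight at 4 °C. TRITC-labelled secondary antibody followed for 1 h at room temperature. Nuclear fluorescence was read by microscopy.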

[4] = biological target: T1, Platelet-derived growth factor receptor beta; assay: Inhibition of PDGFRbeta in human MDA-MB-231 cells assessed as ULK Ser317 phosphorylation level at 2.5 uM incubated for 24 hrs in presence of control siRNA by Western blot relative to untreated control; type: cell-based
Procedure, shortened: (§2)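 Cells were transfected with control or PDGFR-β siRNA, then treated with 2.5 μM compound for 24 h. PDGFR-β-AKT-ULK1 pathway phospho-proteins were assessed by western blot: lysis in Hepes pH 7.4 / Triton buffer, 10-15% SDS-PAGE, PVDF, ECL detection, β-actin as loading control.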

[5] = biological target: T1, Platelet-derived growth factor receptor beta; assay: Inhibition of PDGFRbeta in human MDA-MB-231 cells assessed as C-Raf Ser338 phosphorylation level at 5 uM incubated for 24 hrs in presence of PDGFRbeta siRNA by Western blot relative to untreated control; type: cell-based
[6] = biological target: T1, Platelet-derived growth factor receptor beta; assay: Inhibition of PDGFRbeta in human MDA-MB-231 cells assessed as ULK Ser317 phosphorylation level at 2.5 uM incubated for 24 hrs in absence of PDGFRbeta siRNA by Western blot relative to untreated control; type: cell-based; procedure, shortened: as §2
[7] = biological target: Dual specificity mitogen-activated protein kinase kinase; MEK1/2 (Homo sapiens) (UniProt P36507+Q02750); assay: Inhibition of MEK1/2 in human MDA-MB-231 cells assessed as MEK1/2 Ser217/221 phosphorylation level at 5 uM incubated for 24 hrs in presence of PDGFRbeta siRNA by Western blot relative to untreated control; type: cell-based
Sequence of Dual specificity mitogen-activated protein kinase kinase; MEK1/2 (Homo sapiens) (P36507 whole entry, looked up): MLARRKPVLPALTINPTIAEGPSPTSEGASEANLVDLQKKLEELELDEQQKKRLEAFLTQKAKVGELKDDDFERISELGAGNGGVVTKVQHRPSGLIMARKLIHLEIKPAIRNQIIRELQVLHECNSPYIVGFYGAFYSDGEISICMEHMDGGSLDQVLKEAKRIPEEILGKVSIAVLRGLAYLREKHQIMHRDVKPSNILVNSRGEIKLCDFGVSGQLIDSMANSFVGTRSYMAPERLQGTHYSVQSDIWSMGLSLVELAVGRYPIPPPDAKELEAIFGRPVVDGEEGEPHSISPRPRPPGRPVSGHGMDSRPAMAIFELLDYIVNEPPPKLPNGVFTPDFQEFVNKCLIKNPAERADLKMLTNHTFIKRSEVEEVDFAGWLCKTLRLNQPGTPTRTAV
Sequence of Dual specificity mitogen-activated protein kinase kinase; MEK1/2 (Homo sapiens) (Q02750 whole entry, looked up): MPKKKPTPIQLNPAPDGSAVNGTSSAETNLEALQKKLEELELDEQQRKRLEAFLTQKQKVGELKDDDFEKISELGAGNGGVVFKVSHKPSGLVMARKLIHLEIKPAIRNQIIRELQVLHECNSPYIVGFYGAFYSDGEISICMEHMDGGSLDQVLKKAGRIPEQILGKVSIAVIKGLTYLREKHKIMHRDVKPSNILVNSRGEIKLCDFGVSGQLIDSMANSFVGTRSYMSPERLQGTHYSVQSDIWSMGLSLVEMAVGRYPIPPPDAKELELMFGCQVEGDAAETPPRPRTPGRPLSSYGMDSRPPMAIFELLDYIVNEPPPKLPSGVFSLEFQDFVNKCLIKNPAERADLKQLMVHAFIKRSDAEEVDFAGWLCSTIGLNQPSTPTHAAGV

[8] = biological target: T1, Platelet-derived growth factor receptor beta; assay: Inhibition of PDGFRbeta in human MDA-MB-231 cells assessed as mTOR Ser2448 phosphorylation level at 2.5 uM incubated for 24 hrs by Western blot relative to untreated control; type: cell-based; procedure, shortened: as §1
MDA-MB-231 [9] = assay: Antiproliferative activity against human MDA-MB-231 cells incubated for 72 hrs by MTT assay; type: functional, cell-based; conditions: MDA-MB-231, 72 h
Procedure, shortened: (§3)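 MDA-MB-231 cells grown in DMEM with 10% FBS under 5% CO2 were seeded at 5×10^4 cells/ml. After 24 h, a concentration series was added for 24, 48 or 72 h and viability was read by MTT. IC50 is mean ± SD of triplicates.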

MDA-MB-231 [10] = assay: Effect on total ULK1 protein level in human MDA-MB-231 cells at 5 uM incubated for 24 hrs by Western blot relative to untreated control; type: ADME, cell-based; conditions: mda-mb-231, 24 h
Procedure, shortened: (§4)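 MDA-MB-231 cells were exposed for 24 h. Adherent and floating cells were pooled and lysed for 1 h at 4 °C in 50 mM Hepes pH 7.4 with 1% Triton X-100, orthovanadate, NaF, EDTA, PMSF, aprotinin and leupeptin. After 12,000 rpm clearing, equal protein was run on 10-15% SDS-PAGE and blotted to PVDF. Detection used HRP-ECL, with β-actin as loading control and densitometric quantification.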

MDA-MB-231 [11] = assay: Antiproliferative activity against human MDA-MB-231 cells incubated for 24 hrs by MTT assay; type: functional, cell-based; conditions: MDA-MB-231, 24 h; procedure, shortened: as §3
MDA-MB-231 [12] = assay: Effect on total ERK1/2 protein level in human MDA-MB-231 cells at 2.5 uM incubated for 24 hrs in presence of PDGFRbeta siRNA by Western blot relative to untreated control; type: cell-based; conditions: mda-mb-231, 24 h
[13] = biological target: T1, Platelet-derived growth factor receptor beta; assay: Inhibition of PDGFRbeta in human MDA-MB-231 cells assessed as ULK Ser317 phosphorylation level at 10 uM incubated for 24 hrs by Western blot relative to untreated control; type: cell-based; procedure, shortened: as §1
MDA-MB-231 [14] = assay: Effect on total Akt protein level in human MDA-MB-231 cells at 5 uM incubated for 24 hrs by Western blot relative to untreated control; type: ADME, cell-based; conditions: mda-mb-231, 24 h; procedure, shortened: as §4
MDA-MB-231 [15] = assay: Effect on total Ras protein level in human MDA-MB-231 cells at 10 uM incubated for 24 hrs by Western blot relative to untreated control; conditions: mda-mb-231, 24 h
MDA-MB-231 [16] = assay: Effect on total Akt protein level in human MDA-MB-231 cells at 10 uM incubated for 24 hrs by Western blot relative to untreated control; type: ADME, cell-based; conditions: mda-mb-231, 24 h; procedure, shortened: as §4
MDA-MB-231 [17] = assay: Induction of autophagy in human MDA-MB-231 cells assessed as change in Beclin-1 protein level at 2.5 uM incubated for 24 hrs in presence of PDGFRbeta siRNA by Western blot method relative to untreated control; type: functional; procedure, shortened: as §4
[18] = biological target: T1, Platelet-derived growth factor receptor beta; assay: Inhibition of PDGFRbeta in human MDA-MB-231 cells assessed as Akt Ser473 phosphorylation level at 2.5 uM incubated for 24 hrs in absence of PDGFRbeta siRNA by Western blot relative to untreated control; type: cell-based; procedure, shortened: as §2
MDA-MB-231 [19] = assay: Effect on total PDGFRbeta protein level in human MDA-MB-231 cells at 2.5 uM incubated for 24 hrs in presence of control siRNA by Western blot relative to untreated control; type: ADME, cell-based; conditions: mda-mb-231, 24 h; procedure, shortened: as §4
MDA-MB-231 [20] = assay: Effect on total ERK1/2 protein level in human MDA-MB-231 cells at 5 uM incubated for 24 hrs in presence of PDGFRbeta siRNA by Western blot relative to untreated control; type: cell-based; conditions: mda-mb-231, 24 h
[21] = biological target: T1, Platelet-derived growth factor receptor beta; assay: Inhibition of PDGFRbeta in human MDA-MB-231 cells assessed as mTOR Ser2448 phosphorylation level at 2.5 uM incubated for 24 hrs in presence of control siRNA by Western blot relative to untreated control; type: cell-based; procedure, shortened: as §2
MDA-MB-231 [22] = assay: Induction of apoptosis in human MDA-MB-231 cells assessed as change in cleaved caspase-3 protein level at 2.5 uM incubated for 24 hrs by Western blot method relative to untreated control; type: functional; procedure, shortened: as §4
[23] = biological target: T1, Platelet-derived growth factor receptor beta; assay: Inhibition of PDGFRbeta in human MDA-MB-231 cells assessed as ULK Ser555 phosphorylation level at 2.5 uM incubated for 24 hrs in absence of PDGFRbeta siRNA by Western blot relative to untreated control; type: cell-based; procedure, shortened: as §2

COc1cccc(Nc2cc(N3CCN(C(=O)Nc4ccc(C(F)(F)F)cc4)CC3)ncn2)c1
fold change (FC) (MDA-MB-231 [1]): 0.8
fold change (FC) [2]: 0.95
Activity (MDA-MB-231 [3]): Active
fold change (FC) [4]: 3.21
fold change (FC) [5]: 0.78
fold change (FC) [6]: 3.67
fold change (FC) [7]: 1.05
fold change (FC) [8]: 0.74
IC50 (MDA-MB-231 [9]): 630 nM
fold change (FC) (MDA-MB-231 [10]): 0.91
IC50 (MDA-MB-231 [11]): 730 to 750 nM
fold change (FC) (MDA-MB-231 [12]): 1.08
fold change (FC) [13]: 3.2
fold change (FC) (MDA-MB-231 [14]): 0.84
fold change (FC) (MDA-MB-231 [15]): 2.32
fold change (FC) (MDA-MB-231 [16]): 0.76
fold change (FC) (MDA-MB-231 [17]): 4.18
fold change (FC) [18]: 0.48
fold change (FC) (MDA-MB-231 [19]): 0.05
fold change (FC) (MDA-MB-231 [20]): 2
fold change (FC) [21]: 0.26
fold change (FC) (MDA-MB-231 [22]): 0.87
fold change (FC) [23]: 3.67
